What was measured:
Format in all cases: in vitro ADME
[1] = molecular target: CYP2C19 (Homo sapiens, UniProt P33261); experiment: CYP inhibition in human liver microsomes; conditions: up to 15 μM
In short: (§1)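 Reversible inhibition: test compound pre-incubated 10 min at 37°C with pooled human liver microsomes plus an isoform-selective probe substrate. Reaction started with NADPH (1.3 mM), then quenched with 3% formic acid in acetonitrile containing internal standard. CYP-specific metabolite formation measured by LC-MS/MS. Activity expressed as % control = (peak area ratio with compound / without compound) × 100.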

[2] = molecular target: T1, OATP1B1 (Homo sapiens, UniProt Q9Y6L6); experiment: Inhibition of OATP1B1-mediated E217ßG uptake in HEK293 cells
T1 sequence (Q9Y6L6 1-691): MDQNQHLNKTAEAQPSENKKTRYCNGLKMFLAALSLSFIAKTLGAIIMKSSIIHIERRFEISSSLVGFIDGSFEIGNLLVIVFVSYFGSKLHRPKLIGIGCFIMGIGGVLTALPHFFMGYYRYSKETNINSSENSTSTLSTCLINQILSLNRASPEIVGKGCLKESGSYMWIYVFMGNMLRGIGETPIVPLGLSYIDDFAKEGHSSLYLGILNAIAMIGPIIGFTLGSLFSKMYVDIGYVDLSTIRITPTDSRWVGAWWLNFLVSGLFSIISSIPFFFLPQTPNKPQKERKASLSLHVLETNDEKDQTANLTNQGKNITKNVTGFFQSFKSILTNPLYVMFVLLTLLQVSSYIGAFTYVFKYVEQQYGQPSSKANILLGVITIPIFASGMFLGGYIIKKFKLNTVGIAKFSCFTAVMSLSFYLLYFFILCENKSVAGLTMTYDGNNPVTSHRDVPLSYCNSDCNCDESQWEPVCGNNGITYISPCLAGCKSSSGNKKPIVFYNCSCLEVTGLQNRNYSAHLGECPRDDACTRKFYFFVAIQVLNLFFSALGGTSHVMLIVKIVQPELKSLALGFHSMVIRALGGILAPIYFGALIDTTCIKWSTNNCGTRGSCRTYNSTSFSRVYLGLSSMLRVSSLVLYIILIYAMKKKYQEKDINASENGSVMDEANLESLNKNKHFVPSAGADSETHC

[3] = molecular target: T2, human OAT3 (Homo sapiens, UniProt Q8TCC7); experiment: Inhibition of OAT3-mediated estrone-3-sulfate uptake in HEK293 cells
T2 sequence (Q8TCC7 1-542): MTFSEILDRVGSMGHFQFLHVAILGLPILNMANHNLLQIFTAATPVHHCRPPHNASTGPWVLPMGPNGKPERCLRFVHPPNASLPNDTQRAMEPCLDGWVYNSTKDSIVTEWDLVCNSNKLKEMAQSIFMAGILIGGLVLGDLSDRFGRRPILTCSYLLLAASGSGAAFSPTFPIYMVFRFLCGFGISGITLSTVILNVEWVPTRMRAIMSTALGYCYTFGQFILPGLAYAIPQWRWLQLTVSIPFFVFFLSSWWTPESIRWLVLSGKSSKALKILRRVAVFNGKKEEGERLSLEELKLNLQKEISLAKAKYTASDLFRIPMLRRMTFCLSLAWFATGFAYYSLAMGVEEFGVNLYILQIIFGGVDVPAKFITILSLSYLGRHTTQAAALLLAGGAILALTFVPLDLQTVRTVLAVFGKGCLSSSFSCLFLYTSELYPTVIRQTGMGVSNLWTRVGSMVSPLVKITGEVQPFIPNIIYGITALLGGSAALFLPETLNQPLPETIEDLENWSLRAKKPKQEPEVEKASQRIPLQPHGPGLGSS
In short: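 HEK293 cells stably expressing human OAT3, with mock-transfected HEK293 as control cells. Uptake was run at 37°C in HK buffer (pH 7.4) with 1 μM ³H-estrone-3-sulfate plus test compound or DMSO vehicle. Cells were washed twice, lysed in 0.1 M NaOH, and counted by liquid scintillation. Transporter-specific uptake was taken as uptake in transfected cells minus uptake in control cells.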

[4] = molecular target: T3, CYP1A2 (Homo sapiens, UniProt P05177); experiment: CYP inhibition in human liver microsomes; conditions: up to 50 μM
T3 sequence (P05177 1-516): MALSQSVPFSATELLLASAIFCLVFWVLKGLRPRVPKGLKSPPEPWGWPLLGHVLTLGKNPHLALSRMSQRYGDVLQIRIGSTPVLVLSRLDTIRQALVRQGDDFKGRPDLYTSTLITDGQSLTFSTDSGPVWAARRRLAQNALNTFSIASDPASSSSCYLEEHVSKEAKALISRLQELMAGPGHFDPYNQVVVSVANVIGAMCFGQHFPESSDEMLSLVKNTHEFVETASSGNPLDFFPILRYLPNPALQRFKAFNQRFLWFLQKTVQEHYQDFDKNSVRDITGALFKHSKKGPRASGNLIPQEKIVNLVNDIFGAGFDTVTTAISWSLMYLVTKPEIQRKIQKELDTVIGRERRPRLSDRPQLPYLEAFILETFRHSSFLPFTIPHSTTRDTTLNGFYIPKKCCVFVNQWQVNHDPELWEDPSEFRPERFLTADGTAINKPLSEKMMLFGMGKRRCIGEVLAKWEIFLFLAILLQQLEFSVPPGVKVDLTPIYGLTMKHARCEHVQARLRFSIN
In short: as §1

Sequence of CYP2C19 (P33261 whole entry, canonical isoform): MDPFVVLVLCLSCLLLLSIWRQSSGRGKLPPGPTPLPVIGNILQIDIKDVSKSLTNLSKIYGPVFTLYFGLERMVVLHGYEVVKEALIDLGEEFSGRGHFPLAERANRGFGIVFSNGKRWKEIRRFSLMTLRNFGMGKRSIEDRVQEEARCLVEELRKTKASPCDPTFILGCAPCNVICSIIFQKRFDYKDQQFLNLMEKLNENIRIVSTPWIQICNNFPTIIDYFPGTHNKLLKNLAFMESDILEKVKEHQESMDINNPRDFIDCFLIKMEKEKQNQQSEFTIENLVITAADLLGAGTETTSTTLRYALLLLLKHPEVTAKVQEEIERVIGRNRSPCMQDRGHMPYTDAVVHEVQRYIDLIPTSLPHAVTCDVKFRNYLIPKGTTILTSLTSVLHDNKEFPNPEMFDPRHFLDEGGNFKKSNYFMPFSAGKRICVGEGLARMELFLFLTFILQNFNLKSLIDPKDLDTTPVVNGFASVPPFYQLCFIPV

## C[C@H]1CN(C2COC2)CCN1c1ccc(Nc2cc(-c3ccnc(N4CCn5c(cc6c5CC(C)(C)C6)C4=O)c3CO)cn(C)c2=O)nc1 [fenebrutinib]
[1]
  reversible or time-dependent inhibition of CYP2C19: No reversible or time‐dependent inhibition
[2]
  IC50: 19.7 µM
[2]; human, HEK293 cells stably expressing human OATP1B1, pH 7.4, probe E217ßG (1 μM)
  inhibition at 30 μM: 62.8%
[3]; at clinically relevant concentrations
  inhibition of OAT3 uptake transporter: no evidence of inhibition
[3]; up to 30 μM, the highest concentration tested, HEK293 cells
  influence on OAT3-mediated accumulation of estrone-3-sulfate: did not influence
[4]
  reversible or time-dependent inhibition of CYP1A2: No reversible or time‐dependent inhibition

Source: publication PMC6977399 (Clinical Pharmacology and Therapeutics, 2019)
